Results reported in ChEMBL document CHEMBL1221334, “A class of novel carboline intercalators: Their synthesis, in vitro anti-proliferation, in vivo anti-tumor action, and 3D QSAR analysis” (Bioorg Med Chem, 2010).
Activity calls are given as the source filed them. The calls are words filed in the database; no cut-off is given here.

Key:
HepG2 = assay: Cytotoxicity against human HepG2 cells […] by MTT assay; format: functional, cell-based
Method in brief: (§1)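 Cells (1 × 10⁴/ml) in RPMI-1640 were cultured 24 h at 37 °C in 5% CO₂. Medium was then renewed with compound (final 0.1–200 µM) and cells grown a further 48 h. MTT was added for 4 h, residues dissolved in DMSO and absorbance read. I% = (C − T)/C. IC50 is given as mean ± SD, n = 6.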

K562 = assay: Cytotoxicity against human K562 cells […] by MTT assay; format: functional, cell-based; method in brief: as §1
CCRF S-180 [1] = assay: Antitumor activity against mouse S180 cells transplanted in ICR mouse assessed as inhibition of tumor weight at 8.9 umol/kg, ip; format: functional; conditions: CCRF S-180, ip
Method in brief: (§2)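 S180 ascites cells, serially passaged weekly in mice, were implanted subcutaneously (1 × 10⁷ viable cells in NS) in the right axilla of male ICR mice aged 10–12 weeks. After 24 h, mice were randomized (10/group) and dosed ip daily with 8.9 µmol/kg in 0.2 ml NS for 7 days. Tumours were weighed 24 h after the last dose. Inhibition = [1 − Tw/Cw] × 100.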

HeLa = assay: Cytotoxicity against human HeLa cells […] by MTT assay; format: functional, cell-based; method in brief: as §1
Bel-7402 = assay: Cytotoxicity against human Bel7402 cells […] by MTT assay; format: functional, cell-based; method in brief: as §1
B16 = assay: Cytotoxicity against mouse B16 cells […] by MTT assay; format: functional, cell-based
CCRF S-180 [2] = assay: Antitumor activity against mouse S180 cells transplanted in ICR mouse assessed as inhibition of tumor weight at 89 umol/kg, ip; format: functional; conditions: CCRF S-180, ip
CCRF S-180 [3] = assay: Antitumor activity against mouse S180 cells transplanted in ICR mouse assessed as inhibition of tumor weight at 0.89 umol/kg, ip; format: functional; conditions: CCRF S-180, ip
Calf thymus DNA [4] = assay: Binding affinity to calf thymus DNA assessed as change in melting temperature; format: nucleic-acid assay; conditions: Bos taurus
Method in brief: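 Thermal denaturation used CT DNA (100 µM) with test compound (18 µM) in PBS, pH 7.4, at a compound/DNA ratio of 0.18. Temperature was raised at 1 °C/min while absorbance at 260 nm was monitored.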

Calf thymus DNA [5] = assay: Binding affinity to calf thymus DNA assessed as induction of hypochromatic effect by spectrophotometry; format: nucleic-acid assay; conditions: Bos taurus
Method in brief: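 UV absorption spectra (220–400 nm) were recorded in PBS for CT DNA (final 240 µM), alone and with test compound at final concentrations of 27, 54, 81 and 108 µM. Hypochromicity and wavelength shift were assessed.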

Calf thymus DNA [6] = assay: Binding affinity to calf thymus DNA assessed as decrease in fluorescence intensity at 8 to 72 uM by fluorescence spectroscopy; format: nucleic-acid assay; conditions: Bos taurus
Calf thymus DNA [7] = assay: Binding affinity to calf thymus DNA assessed as increase in viscosity; format: nucleic-acid assay; conditions: Bos taurus
Method in brief: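 An Ostwald viscometer was held at 28 °C in phosphate buffer, with compound/DNA ratios of 0–0.36. Flow times were taken after 5 min of thermal equilibration. η = (t − t₀)/t₀, and data were plotted as (η/η₀)^1/3 versus binding ratio.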

CCRF S-180 [8] = assay: Antitumor activity against mouse S180 cells transplanted in ICR mouse assessed as inhibition of tumor weight; format: functional, cell-based; method in brief: as §2

Tm (Calf thymus DNA [4])	Activity (Calf thymus DNA [5])	Activity (Calf thymus DNA [6])	Activity (Calf thymus DNA [7])	Compound	IC50 (HepG2)	IC50 (K562)	inhibition in vivo at 8.9 µmol/kg (CCRF S-180 [1])	IC50 (HeLa)	IC50 (Bel-7402)	IC50 (B16)	inhibition in vivo at 89 µmol/kg (CCRF S-180 [2])	inhibition in vivo at 0.89 µmol/kg (CCRF S-180 [3])	Activity (CCRF S-180 [8])
				C[C@H](NCCc1nc(C(=O)OCc2ccccc2)cc2c1[nH]c1ccccc12)C(=O)OCc1ccccc1	> 100 µM	48.2 µM	22%	76.4 µM	100 µM	20.5 µM			
				Nc1ccn([C@@H]2O[C@H](CO)[C@@H](O)[C@@H]2O)c(=O)n1 [CYTARABINE]	0.2 µM	33.5 µM	24.3%		34.2 µM		54.8%	6.8%	
13.8 °C	53%	Active	Dose-dependent effect	CC(C)C[C@H](NCCc1nc(C(=O)OCc2ccccc2)cc2c1[nH]c1ccccc12)C(=O)OCc1ccccc1	25.2 µM	21.5 µM	50.9%	22.5 µM	43.5 µM	50.2 µM			
				O=C(OCc1ccccc1)c1cc2c([nH]c3ccccc32)c(CCN2CCC[C@H]2C(=O)OCc2ccccc2)n1	17.1 µM	20.1 µM	7.1%	25.8 µM	52.8 µM	71.8 µM			
				O=C(C[C@H](NCCc1nc(C(=O)OCc2ccccc2)cc2c1[nH]c1ccccc12)C(=O)OCc1ccccc1)OCc1ccccc1	> 100 µM	> 100 µM	56.1%	> 100 µM	60.3 µM	11.1 µM	73.5%	40.6%	Dose-dependent effect
				O=C(CC[C@H](NCCc1nc(C(=O)OCc2ccccc2)cc2c1[nH]c1ccccc12)C(=O)OCc1ccccc1)OCc1ccccc1	63.1 µM	18.5 µM	29.4%	54.9 µM	> 100 µM	66.4 µM			
				NC(=O)C[C@H](NCCc1nc(C(=O)OCc2ccccc2)cc2c1[nH]c1ccccc12)C(=O)OCc1ccccc1	> 100 µM	63.6 µM	14%	97.2 µM	> 100 µM	17.1 µM			
				NC(=O)CC[C@H](NCCc1nc(C(=O)OCc2ccccc2)cc2c1[nH]c1ccccc12)C(=O)OCc1ccccc1	35.9 µM	> 100 µM	-5.3%	71 µM	81.3 µM	42.5 µM			
				CSCC[C@H](NCCc1nc(C(=O)OCc2ccccc2)cc2c1[nH]c1ccccc12)C(=O)OCc1ccccc1	18.7 µM	13.5 µM	15.3%	28.8 µM	25.8 µM	61.1 µM			
				C[C@@H](O)[C@H](NCCc1nc(C(=O)OCc2ccccc2)cc2c1[nH]c1ccccc12)C(=O)OCc1ccccc1	26 µM	38.3 µM	34.8%	15.2 µM	> 100 µM	38.4 µM			
				O=C(OCc1ccccc1)c1cc2c([nH]c3ccccc32)c(CCN[C@@H](Cc2ccc(O)cc2)C(=O)OCc2ccccc2)n1	> 100 µM	18.9 µM	31.7%	16.7 µM	23.7 µM	24.5 µM			
				O=C(NCCCC[C@H](NCCc1nc(C(=O)OCc2ccccc2)cc2c1[nH]c1ccccc12)C(=O)OCc1ccccc1)OCc1ccccc1	36.3 µM	15.4 µM	28.9%	33.9 µM	14.9 µM	49.4 µM			
				O=C(CNCCc1nc(C(=O)OCc2ccccc2)cc2c1[nH]c1ccccc12)OCc1ccccc1	50 µM	47.1 µM	3.5%	26.8 µM	53.2 µM	75.4 µM			
				O=C(OCc1ccccc1)c1cc2c([nH]c3ccccc32)c(CCN[C@@H](Cc2c[nH]c3ccccc23)C(=O)OCc2ccccc2)n1	60 µM	14.9 µM	22.2%	59.5 µM	39 µM	20.7 µM			
				CC(C)[C@H](NCCc1nc(C(=O)OCc2ccccc2)cc2c1[nH]c1ccccc12)C(=O)OCc1ccccc1	29.2 µM	20.9 µM	34%	25.5 µM	20.3 µM	28.8 µM			
				O=C(OCc1ccccc1)c1cc2c([nH]c3ccccc32)c(CCN[C@@H](CO)C(=O)OCc2ccccc2)n1	19.9 µM	19.7 µM	36.7%	20.3 µM	54.6 µM	60.3 µM			
				CC[C@H](C)[C@H](NCCc1nc(C(=O)OCc2ccccc2)cc2c1[nH]c1ccccc12)C(=O)OCc1ccccc1	> 100 µM	> 100 µM	33.9%	> 100 µM	> 100 µM	19.2 µM			
				O=C(OCc1ccccc1)c1cc2c([nH]c3ccccc32)c(CCN[C@@H](Cc2ccccc2)C(=O)OCc2ccccc2)n1	> 100 µM	> 100 µM	6.6%	> 100 µM	> 100 µM	28.1 µM			
				O=C(OCc1ccccc1)c1cc2c([nH]c3ccccc32)c(CCN[C@@H](Cc2c[nH]cn2)C(=O)OCc2ccccc2)n1	> 100 µM	14.4 µM	35.4%	63.6 µM	36.9 µM	60 µM	60.7%	6.3%	Dose-dependent effect
